Experiment [1] is described as follows: RPL19A-GFP modulators, yeast TOR pathway, confirmation, cell-based, S. cerevisiae, flow cytometry, cherry picks, mother/daughter gates (AID 2270;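 active means GFP response below 50% of the DMSO control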). As to conditions: S. cerevisiae RPL19A-GFP strain, 3 h, at 10 µM, stronger effect = lower value, 100 = same GFP as DMSO wells.
A short description of experiment [2]: LAP4-GFP expression modulators in yeast, confirmation, cell-based, cherry picks, flow cytometry, mother/daughter gates (AID 2271;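 active means GFP response above 150% of the DMSO control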;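 further: ratio of sample to DMSO plate mean so 100% equals DMSO level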). As to conditions: S. cerevisiae LAP4-GFP strain, 3 h, at 10 µM, stronger effect = higher value, 100 means same as DMSO control. A digest of the protocol:
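System – GFP-fusion yeast strain · Amount – 0.2 OD600 cells · Buffer or medium – SC growth medium · Dosing – single test-compound dose, 10 µM final · Schedule – 3 h treatment at 30 °C with rotation · Detection – GFP by flow cytometry · Read-out – per-gate (all, mother, daughter) GFP response vs DMSO · Benchmarks – positive rapamycin (400 ng/mL), negative DMSO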
For orientation: Flow cytometry measures light scatter and fluorescence of single cells or particles in a stream.

Experiment [3] in a line: modulators of MEP2-GFP levels in yeast, confirmation, S. cerevisiae, flow cytometry GFP, cherry picks (AID 2272;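 active means GFP response above 150% of the DMSO control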;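 further: ratio of well signal to plate DMSO mean so 100% equals DMSO level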). As to conditions: S. cerevisiae MEP2-GFP strain, 3 h, at 10 µM, stronger effect = higher value.
Experiment [4] in a line: AGP1-GFP expression modulators, hit retest, confirmation, cell-based, flow cytometry, S. cerevisiae, cherry picks (AID 2273).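 Further: median GFP channel fluorescence over the whole cell population gate.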 As to conditions: S. cerevisiae AGP1-GFP strain, 3 h, at 10 µM.
Experiment [5] in a line: modulators of CIT2-GFP expression in yeast, confirmation, S. cerevisiae, GFP fusion, cherry picks, mother/daughter gates (AID 2274). As to conditions: S. cerevisiae CIT2-GFP strain, flow cytometry, 3 h, at 10 µM, stronger effect = higher value.
Where [6] appears, read: measured here: daughter cell gate.
The mark [7] stands for this setting: measured here: mother cell gate.
[8] abbreviates: measured here: daughter cell gate response.
[9] abbreviates: measured here: mother cell gate response.

The source made the active and inactive calls.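 How the source made its calls, unless noted: active means GFP response above 150% of the DMSO level; inconclusive means fewer than 70 events counted for a yeast strain; inactive means the rest.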

In the case of `Cn1cc(/C=C/c2cc[n+](C)cc2)c2cc(Cl)ccc21`, the GFP response vs DMSO was 99.2% (inactive) in experiment [1], 97.9% in experiment [1] (setting [6]), 100% in experiment [1] (setting [7]) and 122% (inactive) in experiment [3]. In addition, the GFP response relative to DMSO in experiment [2] is 111% (inactive); in experiment [2] (setting [8]), 112%; in experiment [2] (setting [9]), 110%. For the same molecule, the GFP response, % of DMSO in experiment [4] is 111% (inactive); in experiment [5], 125% (inactive); in experiment [5] (setting [6]), 128%; in experiment [5] (setting [7]), 124%.

For `CCc1ccc(OCC(=O)NNC(=S)NC(=O)C2CC2)c(Br)c1`, the GFP response vs DMSO in experiment [1] is 82.8% (inactive); in experiment [1] (setting [6]), 97.6%; in experiment [1] (setting [7]), 70.1%; in experiment [3] it was 126% (inactive). Further, the GFP response relative to DMSO is 204% (active) in experiment [2], 164% in experiment [2] (setting [8]) and 203% in experiment [2] (setting [9]). For the same molecule, the GFP response, % of DMSO was 90.5% (inactive) in experiment [4], 115% (inactive) in experiment [5], 110% in experiment [5] (setting [6]) and 105% in experiment [5] (setting [7]).

Turning to `CC(C)Oc1ccc(C(=O)/C=C2/C(=O)Nc3ccccc32)cc1`, the GFP response vs DMSO in experiment [1] is 88.2% (inactive); in experiment [1] (setting [6]), 83.8%; in experiment [1] (setting [7]) it was 80.3%; in experiment [3] it was 111% (inactive). In addition, the GFP response relative to DMSO is 161% (active) in experiment [2], 119% in experiment [2] (setting [8]) and 161% in experiment [2] (setting [9]). Moreover, the GFP response, % of DMSO in experiment [4] is 123% (inactive); in experiment [5] it was 110% (inactive); in experiment [5] (setting [6]) it was 93.2%; in experiment [5] (setting [7]) it was 98.7%.

As for `CC(C)NC(=O)c1ccccc1-c1nc(-c2ccccc2Cl)no1`, the GFP response vs DMSO in experiment [1] was 97.2% (inactive); in experiment [1] (setting [6]), 96.7%; in experiment [1] (setting [7]), 98%; in experiment [3], 97.8% (inactive). Moreover, the values for the GFP response relative to DMSO in experiment [2], in experiment [2] (setting [8]) and in experiment [2] (setting [9]) were 107% (inactive), 103% and 108%, respectively. Besides, the GFP response, % of DMSO in experiment [4] was 98.5% (inactive); in experiment [5] it was 91.3% (inactive); in experiment [5] (setting [6]), 93.2%; in experiment [5] (setting [7]), 90.2%.

Turning to `O=c1[nH]c(CN2CCCCC2)nc2c1C1(CCCCC1)Cc1ccccc1-2`, the GFP response vs DMSO is 100% (inactive) in experiment [1], 100% in experiment [1] (setting [6]), 100% in experiment [1] (setting [7]) and 100% (inactive) in experiment [3]. Further, the GFP response relative to DMSO in experiment [2] is 98.7% (inactive); in experiment [2] (setting [8]) it was 98.7%; in experiment [2] (setting [9]), 101%. The GFP response, % of DMSO in experiment [4] was 99.2% (inactive); in experiment [5], 99.1% (inactive); in experiment [5] (setting [6]), 96.5%; in experiment [5] (setting [7]) it was 98.7%.

On to `O=C(O)Cn1cc(/C=C/[N+](=O)[O-])c2ccccc21`, for which the GFP response vs DMSO in experiment [1] is 97.6% (inactive); in experiment [1] (setting [6]) it was 98.4%; in experiment [1] (setting [7]), 97.2%; in experiment [3], 100% (inactive). For the same molecule, the GFP response relative to DMSO is 102% (inactive) in experiment [2], 101% in experiment [2] (setting [8]) and 100% in experiment [2] (setting [9]). Also, the GFP response, % of DMSO in experiment [4] was 93.9% (inactive); in experiment [5] it was 99.7% (inactive); in experiment [5] (setting [6]), 99.1%; in experiment [5] (setting [7]), 99.7%.

With `O=C(OCCCOC(=O)c1ccc(Br)o1)c1ccc(Br)o1`, the GFP response vs DMSO in experiment [1] is 98.2% (inactive); in experiment [1] (setting [6]), 95.3%; in experiment [1] (setting [7]), 98%; in experiment [3], 103% (inactive). Moreover, the GFP response relative to DMSO was 108% (inactive) in experiment [2], 108% in experiment [2] (setting [8]) and 109% in experiment [2] (setting [9]). Also, the GFP response, % of DMSO in experiment [4] was 102% (inactive); in experiment [5], 97.2% (inactive); in experiment [5] (setting [6]), 97.6%; in experiment [5] (setting [7]), 97.1%.

Regarding `Cc1ccc(N2C(=O)C3C4C=CC(CNC(=S)N5CCN(c6ccccn6)CC5)(O4)C3C2=O)cc1` (stereo not drawn), the GFP response vs DMSO is 98.7% (inactive) in experiment [1], 99.6% in experiment [1] (setting [6]), 98.6% in experiment [1] (setting [7]) and 106% (inactive) in experiment [3]. Moreover, the GFP response relative to DMSO in experiment [2] is 113% (inactive); in experiment [2] (setting [8]) it was 109%; in experiment [2] (setting [9]), 111%. Further, the GFP response, % of DMSO in experiment [4] is 105% (inactive); in experiment [5], 99.3% (inactive); in experiment [5] (setting [6]), 100%; in experiment [5] (setting [7]) it was 96.8%.

With `O=C(c1cccc2ccccc12)N1CCN(c2ccccc2F)CC1`, the GFP response vs DMSO was 97.8% (inactive) in experiment [1], 92.9% in experiment [1] (setting [6]), 95.7% in experiment [1] (setting [7]) and 101% (inactive) in experiment [3]. Besides, the GFP response relative to DMSO is 102% (inactive) in experiment [2], 99.1% in experiment [2] (setting [8]) and 102% in experiment [2] (setting [9]). Moreover, the GFP response, % of DMSO is 102% (inactive) in experiment [4], 94.4% (inactive) in experiment [5], 92% in experiment [5] (setting [6]) and 93.2% in experiment [5] (setting [7]).

Consider `Cc1cccn2c(=O)c(/C=C(\C#N)C(=O)NCc3ccco3)c(N3CCOCC3)nc12`, for which the GFP response vs DMSO is 100% (inactive) in experiment [1], 101% in experiment [1] (setting [6]), 99.6% in experiment [1] (setting [7]) and 99% (inactive) in experiment [3]. Besides, the GFP response relative to DMSO is 97% (inactive) in experiment [2], 97.5% in experiment [2] (setting [8]) and 96.2% in experiment [2] (setting [9]). For the same molecule, the GFP response, % of DMSO in experiment [4] was 98% (inactive); in experiment [5] it was 100% (inactive); in experiment [5] (setting [6]), 103%; in experiment [5] (setting [7]), 98.1%.

With `NS(=O)(=O)c1ccc(Sc2ccccn2)c([N+](=O)[O-])c1`, the GFP response vs DMSO in experiment [1] was 97.4% (inactive); in experiment [1] (setting [6]) it was 98.6%; in experiment [1] (setting [7]), 98.5%; in experiment [3], 100% (inactive). Further, the values for the GFP response relative to DMSO in experiment [2], in experiment [2] (setting [8]) and in experiment [2] (setting [9]) were 97.9% (inactive), 99.2% and 98.3%, respectively. Besides, the GFP response, % of DMSO was 101% (inactive) in experiment [4], 98.3% (inactive) in experiment [5], 101% in experiment [5] (setting [6]) and 98.5% in experiment [5] (setting [7]).

Regarding `CCC(C)(C)n1nnnc1C(c1ccc(O)c(OC)c1)N1CCc2ccccc2C1` (stereo not drawn), the GFP response vs DMSO is 100% (inactive) in experiment [1], 99.6% in experiment [1] (setting [6]), 97.6% in experiment [1] (setting [7]) and 99.5% (inactive) in experiment [3]. Also, the GFP response relative to DMSO in experiment [2] was 117% (inactive); in experiment [2] (setting [8]) it was 99.3%; in experiment [2] (setting [9]), 117%. Moreover, the GFP response, % of DMSO in experiment [4] was 117% (inactive); in experiment [5], 108% (inactive); in experiment [5] (setting [6]) it was 108%; in experiment [5] (setting [7]), 105%.

On to `COc1ccc2c(c1)c(/C=C/c1cc[n+](C)cc1)cn2C`, for which the GFP response vs DMSO is 105% (inactive) in experiment [1], 107% in experiment [1] (setting [6]), 106% in experiment [1] (setting [7]) and 162% (inactive) in experiment [3]. For the same molecule, the GFP response relative to DMSO was 136% (inactive) in experiment [2], 143% in experiment [2] (setting [8]) and 134% in experiment [2] (setting [9]). Besides, the GFP response, % of DMSO is 111% (inactive) in experiment [4], 150% (inactive) in experiment [5], 158% in experiment [5] (setting [6]) and 145% in experiment [5] (setting [7]).

The record behind these values is PubChem BioAssay.
